Laboratory results from ChEMBL document CHEMBL1121378, “Lipophilic and hydrophilic esters of 4-acetyl-2-(2-hydroxyethyl)-5,6-bis(4-chlorophenyl)-2H-pyridazin-3-one as antihypertensive agents” (1980).

Assays:
Rattus norvegicus [1] = assay: Antihypertensive activity in spontaneously hypertensive rats was measured as average blood pressure at 13 mg/kg, po after 24 hours of postdose-1; assay type: functional
Method in brief: (§1)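 SHR model with two successive doses, designated dose 1 and dose 2. Group-average blood pressure in mmHg was recorded before dosing and at 4 h and 24 h after each dose. The route is oral unless marked intra-arterial or subcutaneous. A table footnote marks doses that gave no significant lowering at 4 or 24 h postdose.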

Rattus norvegicus [2] = assay: Antihypertensive activity in spontaneously hypertensive rats was measured as average blood pressure at 13 mg/kg, p.o. after 24 hours of postdose-2; assay type: functional; details: route oral; method in brief: as §1
Rattus norvegicus [3] = assay: Antihypertensive activity in spontaneously hypertensive rats was measured as average blood pressure at 13 mg/kg, p.o. after 4 hours of postdose-2; assay type: functional; details: route oral; method in brief: as §1
Rattus norvegicus [4] = assay: Antihypertensive activity in spontaneously hypertensive rats was measured as average blood pressure at 13 mg/kg, p.o. before predose; assay type: functional; details: route oral; method in brief: as §1
Rattus norvegicus [5] = assay: Antihypertensive activity in spontaneously hypertensive rats was measured as average blood pressure at 13 mg/kg, p.o. after 4 hours of postdose-1; assay type: functional; details: route oral; method in brief: as §1
Rattus norvegicus [6] = assay: Antihypertensive activity in spontaneously hypertensive rats was measured as average blood pressure at 10 mg/kg, p.o. before predose; assay type: functional; details: route oral; method in brief: as §1
Rattus norvegicus [7] = assay: Antihypertensive activity in spontaneously hypertensive rats was measured as average blood pressure at 10 mg/kg, p.o. after 24 hours of postdose-2; assay type: functional; details: route oral; method in brief: as §1
Rattus norvegicus [8] = assay: Antihypertensive activity in spontaneously hypertensive rats was measured as average blood pressure at 10 mg/kg, p.o. after 4 hours of postdose-1; assay type: functional; details: route oral; method in brief: as §1
Rattus norvegicus [9] = assay: Antihypertensive activity in spontaneously hypertensive rats was measured as average blood pressure at 10 mg/kg, p.o. after 24 hours of postdose-1; assay type: functional; details: route oral; method in brief: as §1
Rattus norvegicus [10] = assay: Antihypertensive activity in spontaneously hypertensive rats was measured as average blood pressure at 10 mg/kg, p.o. after 4 hours of postdose-2; assay type: functional; details: route oral; method in brief: as §1
Rattus norvegicus [11] = assay: Antihypertensive activity in spontaneously hypertensive rats was measured as average blood pressure at 100 mg/kg, p.o. after 24 hours of postdose-1; assay type: functional; details: route oral; method in brief: as §1
Rattus norvegicus [12] = assay: Antihypertensive activity in spontaneously hypertensive rats was measured as average blood pressure at 100 mg/kg, p.o. after 24 hours of postdose-2; assay type: functional; details: route oral; method in brief: as §1
Rattus norvegicus [13] = assay: Antihypertensive activity in spontaneously hypertensive rats was measured as average blood pressure at 30 mg/kg, p.o. after 24 hours of postdose-1; assay type: functional; details: route oral; method in brief: as §1
Rattus norvegicus [14] = assay: Antihypertensive activity in spontaneously hypertensive rats was measured as average blood pressure at 30 mg/kg, po after 24 hours of postdose-2; assay type: functional; method in brief: as §1
Rattus norvegicus [15] = assay: Antihypertensive activity in spontaneously hypertensive rats was measured as average blood pressure at 30 mg/kg, p.o. after 4 hours of postdose-2; assay type: functional; details: route oral; method in brief: as §1
Rattus norvegicus [16] = assay: Antihypertensive activity in spontaneously hypertensive rats was measured as average blood pressure at 30 mg/kg, po before predose; assay type: functional; method in brief: as §1
Rattus norvegicus [17] = assay: Antihypertensive activity in spontaneously hypertensive rats was measured as average blood pressure at 100 mg/kg, p.o. after 4 hours of postdose-1; assay type: functional; details: route oral; method in brief: as §1
Rattus norvegicus [18] = assay: Antihypertensive activity in spontaneously hypertensive rats was measured as average blood pressure at 100 mg/kg, p.o. after 4 hours of postdose-2; assay type: functional; details: route oral; method in brief: as §1
Rattus norvegicus [19] = assay: Antihypertensive activity in spontaneously hypertensive rats was measured as average blood pressure at 100 mg/kg, p.o. before predose; assay type: functional; details: route oral; method in brief: as §1
Rattus norvegicus [20] = assay: Antihypertensive activity in spontaneously hypertensive rats was measured as average blood pressure at 15 mg/kg, po after 24 hours of postdose-1; No significant lowering of blood pressure; assay type: functional, organism-based; set-up: dose 15 mg/kg; method in brief: as §1
Rattus norvegicus [21] = assay: Antihypertensive activity in spontaneously hypertensive rats was measured as average blood pressure at 15 mg/kg, p.o. after 4 hours of postdose-1; No significant lowering of blood pressure; assay type: functional, organism-based; set-up: dose 15 mg/kg; method in brief: as §1
Rattus norvegicus [22] = assay: Antihypertensive activity in spontaneously hypertensive rats was measured as average blood pressure at 100 mg/kg, p.o. after 24 hours of postdose-1; No significant lowering of blood pressure; assay type: functional, organism-based; set-up: dose 100 mg/kg; method in brief: as §1
Rattus norvegicus [23] = assay: Antihypertensive activity in spontaneously hypertensive rats was measured as average blood pressure at 100 mg/kg, po after 4 hours of postdose-1; No significant lowering of blood pressure; assay type: functional, organism-based; set-up: dose 100 mg/kg; method in brief: as §1
Rattus norvegicus [24] = assay: Antihypertensive activity in spontaneously hypertensive rats was measured as average blood pressure at 30 mg/kg, p.o. after 4 hours of postdose-1; assay type: functional; details: route oral; method in brief: as §1

Compound: CC(=O)c1c(-c2ccc(Cl)cc2)c(-c2ccc(Cl)cc2)nn(CCOC(=O)CCN)c1=O.Cl
- BP (Rattus norvegicus [1]): 215 mmHg
- BP (Rattus norvegicus [2]): 209 mmHg
- BP (Rattus norvegicus [3]): 195 mmHg
- BP (Rattus norvegicus [4]): 215 mmHg
- BP (Rattus norvegicus [5]): 210 mmHg

Compound: CC(=O)OCCn1nc(-c2ccc(Cl)cc2)c(-c2ccc(Cl)cc2)c(C(C)=O)c1=O
- BP (Rattus norvegicus [6]): 183 mmHg
- BP (Rattus norvegicus [7]): 176 mmHg
- BP (Rattus norvegicus [8]): 162 mmHg
- BP (Rattus norvegicus [9]): 181 mmHg
- BP (Rattus norvegicus [10]): 149 mmHg
- BP (Rattus norvegicus [11]): 132 mmHg
- BP (Rattus norvegicus [12]): 143 mmHg
- BP (Rattus norvegicus [13]): 165 mmHg
- BP (Rattus norvegicus [14]): 152 mmHg
- BP (Rattus norvegicus [15]): 140 mmHg
- BP (Rattus norvegicus [16]): 183 mmHg
- BP (Rattus norvegicus [17]): 150 mmHg
- BP (Rattus norvegicus [18]): 122 mmHg
- BP (Rattus norvegicus [19]): 182 mmHg

Compound: Br.CC(=O)c1c(-c2ccc(Cl)cc2)c(-c2ccc(Cl)cc2)nn(CCOC(=O)CN)c1=O
- BP (Rattus norvegicus [1]): 154 mmHg
- BP (Rattus norvegicus [2]): 170 mmHg
- BP (Rattus norvegicus [3]): 145 mmHg
- BP (Rattus norvegicus [4]): 182 mmHg
- BP (Rattus norvegicus [5]): 177 mmHg

Compound: CSCCC(N)C(=O)OCCn1nc(-c2ccc(Cl)cc2)c(-c2ccc(Cl)cc2)c(C(C)=O)c1=O (centres undefined)
- BP (Rattus norvegicus [20]): Not significant
- BP (Rattus norvegicus [21]): Not significant

Compound: CC(=O)c1c(-c2ccc(Cl)cc2)c(-c2ccc(Cl)cc2)nn(CCOC(=O)CCNC(=O)OCc2ccccc2)c1=O
- BP (Rattus norvegicus [22]): Not significant
- BP (Rattus norvegicus [23]): Not significant

Compound: CC(=O)c1c(-c2ccc(Cl)cc2)c(-c2ccc(Cl)cc2)nn(CCOC(=O)C(C)(C)C)c1=O
- BP (Rattus norvegicus [13]): 202 mmHg
- BP (Rattus norvegicus [14]): 205 mmHg
- BP (Rattus norvegicus [24]): 200 mmHg
- BP (Rattus norvegicus [15]): 158 mmHg
- BP (Rattus norvegicus [16]): 205 mmHg

Compound: CC(=O)c1c(-c2ccc(Cl)cc2)c(-c2ccc(Cl)cc2)nn(CCOC(=O)C(NC(=O)OCc2ccccc2)C2(/N=C(/N)N[N+](=O)[O-])CCC2)c1=O (centres undefined)
- BP (Rattus norvegicus [22]): Not significant
- BP (Rattus norvegicus [23]): Not significant

Compound: CC(=O)c1c(-c2ccc(Cl)cc2)c(-c2ccc(Cl)cc2)nn(CCOC(=O)C(NC(=O)OCc2ccccc2)C(C)C)c1=O (centres undefined)
- BP (Rattus norvegicus [22]): Not significant
- BP (Rattus norvegicus [23]): Not significant

Compound: C[C@](N)(Cc1ccc(O)c(O)c1)C(=O)O [METHYLDOPA]
- BP (Rattus norvegicus [11]): 174 mmHg
- BP (Rattus norvegicus [12]): 166 mmHg
- BP (Rattus norvegicus [17]): 161 mmHg
- BP (Rattus norvegicus [18]): 155 mmHg
- BP (Rattus norvegicus [19]): 178 mmHg

Compound: CC(=O)c1c(-c2ccc(Cl)cc2)c(-c2ccc(Cl)cc2)nn(CCOC(=O)CNC(=O)OCc2ccccc2)c1=O
- BP (Rattus norvegicus [22]): Not significant
- BP (Rattus norvegicus [23]): Not significant

Compound: CCCCCCCCCCCCCCCCCC(=O)OCCn1nc(-c2ccc(Cl)cc2)c(-c2ccc(Cl)cc2)c(C(C)=O)c1=O
- BP (Rattus norvegicus [13]): 162 mmHg
- BP (Rattus norvegicus [14]): 137 mmHg
- BP (Rattus norvegicus [24]): 168 mmHg
- BP (Rattus norvegicus [15]): 142 mmHg
- BP (Rattus norvegicus [16]): 181 mmHg
